Only some compounds are listed: those with a hit (about 3.8% of all), similar ones and a draw of the others.
INS promoter inh: TRM-6 insulin promoter activity inhibition. TRM-6 cells (human fetal islet line), insulin promoter-eGFP reporter, imaging; reporter expression induced with tamoxifen. inhibition, % at 2 µM. 0.9% of 130,000 active;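 active means inhibition above the mean plus 3 SD, with well images judged a real hit on visual review, cut at about 60% in these data, passing the limit was not always enough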
NPY-Y1 antag: antagonists of human neuropeptide Y receptor Y1. P25929. HEK293-CNG Y1 cells, membrane potential fluorescence; NPY at EC95, then isoproterenol. inhibition, % at 3.6 µM. 1% of 200,000 active;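 active means inhibition above the campaign mean inhibition of all tested compounds plus 3 SD, cut at about 20% in these data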;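 further: 0% = DMSO wells given NPY plus isoproterenol and 100% = isoproterenol alone without NPY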
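Material: HEK293 cells co-expressing NPY Y1 receptor and cyclic-nucleotide gated channel. Timing: compound incubation 1 h at room temperature, readout 45 min post-stimulation. Signal: fluorescence, membrane potential probe.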
NPY1 pot ag: potentiates or activates human NPY-Y1 receptor | NPY-Y1 expressing cells, potentiator/agonist activation | P25929 | AID 1304 | 0.37% of 220,000 active | activation, % at 3.6 µM; in the data active means activation above about 33%, passing the limit was not always enough;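 further: cells stimulated with NPY at EC10 then isoproterenol at EC100; 0% = low agonist plus stimulus and 100% = saturating agonist plus stimulus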
NPY2 pot ag: potentiates or activates human NPY-Y2 receptor. activation, % at 3.6 µM. cells expressing NPY-Y2, potentiator/agonist read-out. AID 1359. 0.45% of 220,000 active. P49146; in the data active means activation above about 27%;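 further: cells stimulated with NPY near EC25 plus isoproterenol at EC100; 0% = vehicle plus submaximal agonist and 100% = vehicle plus saturating agonist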
Target sequence (P49146 whole entry, looked up): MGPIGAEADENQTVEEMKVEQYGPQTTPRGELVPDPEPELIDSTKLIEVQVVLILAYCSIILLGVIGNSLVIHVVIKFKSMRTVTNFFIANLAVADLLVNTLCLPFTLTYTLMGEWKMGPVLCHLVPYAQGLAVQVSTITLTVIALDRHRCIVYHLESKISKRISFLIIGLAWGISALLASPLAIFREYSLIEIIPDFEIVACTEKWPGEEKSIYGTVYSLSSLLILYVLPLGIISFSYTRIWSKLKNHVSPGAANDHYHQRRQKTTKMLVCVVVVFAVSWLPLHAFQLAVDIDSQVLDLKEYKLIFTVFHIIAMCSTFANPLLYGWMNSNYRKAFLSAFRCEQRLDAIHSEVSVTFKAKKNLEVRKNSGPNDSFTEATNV
RAM network inh: blocks the yeast RAM network | S. cerevisiae dse1pr::URA3 reporter, 5-FOA growth OD615, 2 d; analog-sensitive cbk1-as2 kinase mutant strain | inhibition, % at 50 µM | 1.8% of 190,000 active | AID 868;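 active means inhibition above a set limit, 3 SD over mean compound inhibition, cut at about 8.4% in these data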;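 further: 0% = DMSO-only wells with no growth and 100% = 10 µM 1-NA-PP1 full growth; inhibition rescues growth on 5-FOA so higher OD means more RAM inhibition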
NPY-Y2 antag: NPY-Y2 (human) receptor antagonism | P49146 | NPY-Y2 expressing cells, antagonist mode | inhibition, % at 2.7 µM | 0.99% of 140,000 active; in the data active means inhibition above about 17%;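 further: 0% = vehicle with agonist challenge and 100% = reference antagonist with challenge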
NPY1 antag ctr: human NPY-Y1 antagonism in NPY-Y2 counter-screen; shares compounds with NPY-Y2 antag; cell-based NPY-Y1 antagonism counterscreen; inhibition, % at 3.6 µM; 19% of 710 active; in the data active means inhibition above about 20%;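 further: cells challenged with NPY then isoproterenol with cAMP sensed through a CNG channel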
NPY2 antag conf: confirmation of human neuropeptide Y receptor Y2 antagonists. HEK293 NPY-Y2 CNG channel, membrane potential fluorescence. shares compounds with NPY-Y2 antag. inhibition, % at 2.8 µM. 32% of 710 active;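 active means mean inhibition of triplicate wells above the hit cutoff set in the primary screen, cut at about 17% in these data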;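 further: 0% = DMSO with NPY challenge and 100% = BIIE0246 high control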
Active calls of the source: *; ! = not confirmed by another sample.

COc1ccc(C[C@H]2CN3C(=NC[C@@H]3C(C)C)N2CCNC(=O)CCC2CCCCC2)cc1 was read as NPY-Y1 antag 2.6, NPY1 pot ag -1.1, NPY2 pot ag -2.9 and RAM network inh -0.4.
Screening COC(=O)c1ccc(NC(=O)CN2CCN(c3ccc(Cl)cc3)CC2)cc1 returned NPY-Y1 antag 2.8, NPY1 pot ag 12.2, NPY2 pot ag -5.5, RAM network inh 1.5 and NPY-Y2 antag 6.6.
Screening COc1ccc(N=Nc2ccc(O)c3ncccc23)cc1 returned NPY1 pot ag 40.4 and NPY2 pot ag 25.1.
For Nc1ccc2c(c1)C(=O)C(=O)c1ccccc1-2 the results were INS promoter inh -239.0, NPY-Y1 antag 9.0, NPY1 pot ag -8.5, NPY2 pot ag -3.1, RAM network inh 1.5, NPY-Y2 antag 48.0*, NPY1 antag ctr 17.2 and NPY2 antag conf 34.6*.
Screening COc1ccc(C2=C(CN(C)C)C(c3ccccc3)c3ccccc3O2)cc1 (stereo not given) returned INS promoter inh 34.6, NPY-Y1 antag 23.5*!, NPY1 pot ag -17.0, NPY2 pot ag -20.9, RAM network inh 0.6, NPY-Y2 antag 18.1*!, NPY1 antag ctr 24.9* and NPY2 antag conf 34.3*.
Screening COC(=O)CC(NC(=O)C1CC1)c1ccc2c(c1)OCO2 (stereo not given) returned INS promoter inh 60.0, NPY-Y1 antag 0.3, NPY1 pot ag 2.8, NPY2 pot ag 8.5 and RAM network inh 1.5.
`CN1C(=O)NC2(O)C(=O)c3ccccc3C12O` (stereo not given) gave INS promoter inh -73.3, NPY-Y1 antag 4.8, NPY1 pot ag -17.8, NPY2 pot ag -6.7, RAM network inh 1.9, NPY-Y2 antag 18.9*, NPY1 antag ctr -0.6 and NPY2 antag conf 2.9.
`CCOc1cc(/C=N/NC(=O)c2cccnc2)ccc1OC(=O)c1ccco1` gave NPY-Y1 antag -2.8, NPY1 pot ag 0.1, NPY2 pot ag 14.1 and RAM network inh 0.1.
Cc1ccc2cccc(NC(=S)NC(=O)c3ccccc3)c2n1 was read as INS promoter inh 6.5, NPY-Y1 antag 14.1, NPY1 pot ag -47.6, NPY2 pot ag -51.5, RAM network inh 1.3, NPY-Y2 antag 21.8*, NPY1 antag ctr 20.4* and NPY2 antag conf 42.7*.
`Cc1ccc(C)c(NS(=O)(=O)c2cc(C(=O)Nc3ccccc3-c3ccccc3)ccc2Cl)c1` gave INS promoter inh -29.2, NPY-Y1 antag 0.9, NPY1 pot ag 2.8, NPY2 pot ag -32.8, RAM network inh 7.7, NPY-Y2 antag 68.8*, NPY1 antag ctr 2.2 and NPY2 antag conf 103.2*.
For COc1ccc(OCCNc2cc(N3CCCCC3)ccc2[N+](=O)[O-])cc1 the results were NPY-Y1 antag 6.8, NPY1 pot ag -12.2, NPY2 pot ag -6.8, RAM network inh 10.8*, NPY-Y2 antag 17.5*, NPY1 antag ctr 4.3 and NPY2 antag conf 7.1.
For Cc1ccc(C(C(=O)NC2CCCCC2)N(Cc2ccco2)C(=O)Cc2c[nH]c3ccccc23)o1 (stereo not given) the results were INS promoter inh -56.2, NPY-Y1 antag 13.8, NPY1 pot ag -4.6, NPY2 pot ag -5.3, RAM network inh 3.0, NPY-Y2 antag 18.8*, NPY1 antag ctr 13.4 and NPY2 antag conf 10.8.
N=c1c2c(-c3ccccc3)c(-c3ccccc3)oc2ncn1CCN1CCOCC1 was read as NPY-Y1 antag 5.8, NPY1 pot ag -2.8, NPY2 pot ag 0.0, RAM network inh 1.2 and NPY-Y2 antag 1.7.
Screening CCOc1ccc(/C(O)=C2/C(=O)C(=O)N(c3cc(C)on3)C2c2ccc(C(=O)OC)cc2)cc1 (stereo not given) returned INS promoter inh 48.4, NPY-Y1 antag 10.9, NPY1 pot ag 9.1, NPY2 pot ag -14.4, RAM network inh 1.8 and NPY-Y2 antag 4.5.
For N#Cc1nc(COc2ccc(Cl)cc2)oc1N1CCCCCC1 the results were NPY-Y1 antag 12.4, NPY1 pot ag -41.6, NPY2 pot ag -19.0, RAM network inh 1.7, NPY-Y2 antag 17.2*, NPY1 antag ctr 18.7 and NPY2 antag conf 17.7*.

Screens: PubChem BioAssay, several laboratories
